According to ChEMBL document CHEMBL2046351, “Discovery of cyclic sulfone hydroxyethylamines as potent and selective β-site APP-cleaving enzyme 1 (BACE1) inhibitors: structure-based design and in vivo reduction of amyloid β-peptides” (J Med Chem, 2012):
pIC50: −log10 of the molar value.

What was measured:
Homo sapiens = species: Homo sapiens; experiment: Selectivity index, ratio of IC50 for human recombinant CatD to IC50 for human recombinant BACE1
Cathepsin D = Cathepsin D (Homo sapiens, UniProt P07339); experiment: Inhibition of human recombinant CatD using Mca-GKPILFFRLK(DNP)-dR-NH2 as substrate after 1 hr by fluorescence analysis
MDR1 (human) [1] = experiment: Efflux ratio of permeability from basolateral to apical over apical to basolateral side of MDCK cells expressing human MDR1 at 5 uM after 2 hrs by LC/MS analysis; format: ADME, cell-based, Canis lupus familiaris; conditions: dog
Summary of the method: (§1)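 MDCK cells retrovirally transduced with human MDR1, seeded on transwells ≥3 days; bidirectional transport at 5 μM, 2 h, 37 °C, LC/MS quantitation. Papp = (dQ/dt)/(A·C0), A 0.11 cm2; ER = Papp B>A / Papp A>B. Means of at least three experiments.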

[2] = Drug uptake in APP51/16 transgenic mouse blood at 180 umol/kg, po measured 4 hrs post dosing by LC/MS/MS analysis; format: ADME, organism-based; conditions: read-out: Drug uptake
Summary of the method: (§2)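 APP51/16 transgenic mice given oral gavage (10 mL/kg); blood and forebrain taken at 4 h postdose. Blood extracted by acetonitrile precipitation; brain homogenized in water, then acetonitrile-precipitated. LC-MS/MS quantitation against weighted linear calibration of analyte/internal standard area ratio.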

Mus musculus [3] = experiment: Antialzheimer activity in APP51/16 transgenic mouse expressing human APP51/16Npa and mouse Thy1 assessed as reduction in brain C99 level reduction at 180 umol/kg, po measured 4 hrs post dosing; format: functional; set-up: scale not given: the % may be the effect or the level left
Summary of the method: (§3)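 Hemizygous APP51/16 mice (human APP751 wild-type under murine Thy-1 cassette, C57BL/6 background) gavaged (10 mL/kg), decapitated at 4 h. Forebrain homogenized in TBS with protease inhibitors, 1% TX-100 extract, spun 100000 rpm 30 min 4 °C. Aβ40 by 6E10 electrochemiluminescence immunoassay against spiked nontransgenic extract standards; C99 by APP-C8 western blot, densitometry. Two-tailed Student's t test versus vehicle.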

Brain [4] = experiment: Drug uptake in APP51/16 transgenic mouse brain at 180 umol/kg, po measured 4 hrs post dosing by LC/MS/MS analysis; format: ADME, organism-based; conditions: in vivo; summary of the method: as §2
MDR1 (human) [5] = experiment: Apparent permeability across MDCK cells expressing human MDR1 at 5 uM after 2 hrs by LC-MS analysis; format: ADME, cell-based, Canis lupus familiaris; conditions: dog; summary of the method: as §1
Beta-secretase 1 [6] = target: T1, Beta-secretase 1 (Homo sapiens, UniProt P56817)
Mus musculus [7] = experiment: Antialzheimer activity in APP51/16 transgenic mouse expressing human APP51/16Npa and mouse Thy1 assessed as reduction in amyloid beta (1 to 40) reduction at 180 umol/kg, po measured 4 hrs post dosing; format: functional; set-up: scale not given: the % may be the effect or the level left; summary of the method: as §3
[8] = AUC (0 to infinity) in C57BL/6 mouse at 2 umol/kg, iv dosed in N-methyl pyrrolidone/blank plasma (10:90 v/v) by LC/MS/MS analysis; format: ADME, organism-based; set-up: dose 2 umol/kg, time infinity, route intravenous
Summary of the method: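 Male C57BL/6 mice got a single injection into the saphenous vein under light anaesthesia at 5 mL/kg. Blood was taken at 5 and 30 min and 1, 2, 4, 6 and 8 h (n = 3 per time). Blood was extracted by acetonitrile precipitation and quantified by LC-MS/MS against a weighted linear calibration. AUC came from noncompartmental analysis with 1/Y weighting.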

[9] = Drug uptake in C57BL/6 mouse blood at 60 umol/kg, po dosed in carboxymethyl cellulose 0.5% w/v in water/Tween 80 (99.5/0.5, v/v) measured 1 hr post dosing by LC/MS/MS analysis; format: ADME, organism-based; conditions: read-out: Drug uptake
Summary of the method: (§4)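 Male C57BL/6 mice dosed by oral gavage, 10 mL/kg. Blood sampled 0.25, 0.5, 1, 2, 4, 6 h; brain at 1 and/or 4 h; n = 3 per time. Blood acetonitrile-precipitated, brain water-homogenized then precipitated; LC-MS/MS with weighted linear calibration.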

[10] = Drug uptake in C57BL/6 mouse blood at 60 umol/kg, po dosed in carboxymethyl cellulose 0.5% w/v in water/Tween 80 (99.5/0.5, v/v) measured 4 hrs post dosing by LC/MS/MS analysis; format: ADME, organism-based; conditions: read-out: Drug uptake; summary of the method: as §4
[11] = Volume of distribution at steady state in C57BL/6 mouse at 2 umol/kg, iv dosed in N-methyl pyrrolidone/blank plasma (10:90 v/v) by LC/MS/MS analysis; format: ADME, organism-based; conditions: read-out: Vdss
Summary of the method: (§5)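 Male C57BL/6 mice, saphenous vein injection under light anesthesia, 5 mL/kg. Blood at 5, 30 min and 1, 2, 4, 6, 8 h; brain at 5 min, 1, 4, 8 h; n = 3/time. LC-MS/MS after acetonitrile precipitation (brain water-homogenized). Noncompartmental analysis, 1/Y weighting, terminal slope from ≥3 points.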

[12] = Ratio of drug uptake in brain to blood in C57BL/6 mouse at 60 umol/kg, po dosed in carboxymethyl cellulose 0.5% w/v in water/Tween 80 (99.5/0.5, v/v) measured 4 hrs post dosing by LC/MS/MS analysis; format: ADME, organism-based; summary of the method: as §4
[13] = Blood clearance in C57BL/6 mouse at 2 umol/kg, iv dosed in N-methyl pyrrolidone/blank plasma (10:90 v/v) by LC/MS/MS analysis; format: ADME, organism-based; summary of the method: as §5
[14] = Ratio of drug uptake in brain to blood in C57BL/6 mouse at 60 umol/kg, po dosed in carboxymethyl cellulose 0.5% w/v in water/Tween 80 (99.5/0.5, v/v) measured 1 hr post dosing by LC/MS/MS analysis; format: ADME, organism-based; summary of the method: as §4
[15] = AUC (0 to infinity) in C57BL/6 mouse at 30 umol/kg, po dosed in carboxymethyl cellulose 0.5% w/v in water/Tween 80 (99.5/0.5, v/v) by LC/MS/MS analysis; format: ADME, organism-based; set-up: dose 30 umol/kg, route oral, time infinity; conditions: in vivo
Summary of the method: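 Male C57BL/6 mice were dosed by oral gavage at 10 mL/kg. Blood was sampled at 0.25, 0.5, 1, 2, 4 and 6 h postdose, extracted by acetonitrile precipitation and quantified by LC-MS/MS (typical LLOQ 0.4 ng/mL). AUCinf was obtained by noncompartmental analysis of concentration–time profiles, weighting 1/Y, with at least three terminal log-linear points.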

[16] = Oral bioavailability in C57BL/6 mouse at 30 umol/kg dosed in carboxymethyl cellulose 0.5% w/v in water/Tween 80 (99.5/0.5, v/v) by LC/MS/MS analysis; format: ADME, organism-based; conditions: in vivo
Summary of the method: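 Oral gavage (10 mL/kg) to male C57BL/6 mice with iv reference segment (2 μmol/kg, NMP/blank plasma 10:90). Noncompartmental analysis of LC-MS/MS blood profiles, 1/Y weighting; %F = dose-normalized oral AUC / dose-normalized iv AUC × 100, assuming linear pharmacokinetics between doses.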

Brain [17] = experiment: Drug uptake in C57BL/6 mouse brain at 60 umol/kg, po dosed in carboxymethyl cellulose 0.5% w/v in water/Tween 80 (99.5/0.5, v/v) measured 4 hrs post dosing by LC/MS/MS analysis; format: ADME, organism-based; conditions: in vivo; summary of the method: as §4
Brain [18] = experiment: Drug uptake in C57BL/6 mouse brain at 60 umol/kg, po dosed in carboxymethyl cellulose 0.5% w/v in water/Tween 80 (99.5/0.5, v/v) measured 1 hr post dosing by LC/MS/MS analysis; format: ADME, organism-based; conditions: in vivo; summary of the method: as §4
[19] = Half life in C57BL/6 mouse at 2 umol/kg, iv dosed in N-methyl pyrrolidone/blank plasma (10:90 v/v) by LC/MS/MS analysis; format: ADME, organism-based; summary of the method: as §5
Beta-secretase 1 [20] = target: T1, Beta-secretase 1; experiment: Inhibition of human BACE-1 mediated amyloid beta 40 release in Chinese hamster CHO cells expressing human wild-type APP
Cytochrome P450 3A4 = Cytochrome P450 3A4 (Homo sapiens, UniProt P08684); experiment: Inhibition of CYP3A4; format: ADME
Sequence of Cytochrome P450 3A4 (P08684 whole entry): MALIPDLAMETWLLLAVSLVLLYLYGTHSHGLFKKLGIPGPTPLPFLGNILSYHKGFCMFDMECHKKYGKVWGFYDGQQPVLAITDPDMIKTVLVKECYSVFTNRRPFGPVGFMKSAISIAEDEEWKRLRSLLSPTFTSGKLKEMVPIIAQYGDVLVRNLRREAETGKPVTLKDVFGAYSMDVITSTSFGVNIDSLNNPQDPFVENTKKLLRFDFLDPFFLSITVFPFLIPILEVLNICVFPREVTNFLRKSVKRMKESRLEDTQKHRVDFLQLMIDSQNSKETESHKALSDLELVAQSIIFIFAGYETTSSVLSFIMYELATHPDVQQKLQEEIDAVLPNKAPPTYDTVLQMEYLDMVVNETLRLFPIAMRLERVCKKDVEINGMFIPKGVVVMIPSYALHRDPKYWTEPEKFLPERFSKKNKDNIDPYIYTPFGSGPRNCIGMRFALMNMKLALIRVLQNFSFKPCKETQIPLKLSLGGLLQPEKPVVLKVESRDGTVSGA

T1 sequence (P56817 whole entry): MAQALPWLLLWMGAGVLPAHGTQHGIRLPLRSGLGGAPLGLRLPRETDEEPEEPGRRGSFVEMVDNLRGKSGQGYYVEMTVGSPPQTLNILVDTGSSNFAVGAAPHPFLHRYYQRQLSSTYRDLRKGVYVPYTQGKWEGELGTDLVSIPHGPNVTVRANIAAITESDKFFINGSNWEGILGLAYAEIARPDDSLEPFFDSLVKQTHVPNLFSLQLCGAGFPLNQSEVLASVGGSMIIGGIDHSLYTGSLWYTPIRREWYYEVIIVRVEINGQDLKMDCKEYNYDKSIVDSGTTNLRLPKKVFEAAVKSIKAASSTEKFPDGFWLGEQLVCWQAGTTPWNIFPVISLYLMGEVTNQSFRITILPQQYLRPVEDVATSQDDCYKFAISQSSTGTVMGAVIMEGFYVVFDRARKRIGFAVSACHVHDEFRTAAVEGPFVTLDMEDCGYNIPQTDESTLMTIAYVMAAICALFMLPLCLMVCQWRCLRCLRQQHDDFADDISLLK
Sequence of Cathepsin D (P07339 65-162 limits assumed): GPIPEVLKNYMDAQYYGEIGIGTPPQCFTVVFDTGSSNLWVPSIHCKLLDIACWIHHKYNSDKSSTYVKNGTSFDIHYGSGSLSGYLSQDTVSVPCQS
Sequence of Cathepsin D (P07339 169-412 limits assumed): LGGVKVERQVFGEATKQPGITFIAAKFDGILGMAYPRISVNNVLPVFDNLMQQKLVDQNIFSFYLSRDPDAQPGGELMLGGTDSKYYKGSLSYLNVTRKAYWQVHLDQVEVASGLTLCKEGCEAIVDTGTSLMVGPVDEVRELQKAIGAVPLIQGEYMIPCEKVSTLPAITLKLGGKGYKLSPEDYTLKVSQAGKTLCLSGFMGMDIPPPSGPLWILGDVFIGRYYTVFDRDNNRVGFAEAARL

Ratio IC50 (Homo sapiens) | pIC50 (Cathepsin D) | efflux ratio at 2 h, 5 µM (MDR1 (human) [1]) | Papp at 2 h, 5 µM (MDR1 (human) [5]) [×10⁻⁶ cm/s] | pIC50 (Beta-secretase 1 [6]) | SMILES | other results
> 100 | 6.17 | 10 | 22 | 8.22 | CC(C)(C)c1cccc(CN[C@H]2CS(=O)(=O)C[C@@H](Cc3cc(F)c(N)c(OCC(F)F)c3)[C@@H]2O)c1 | concentration at 4 h [2]: 12.2 µM; Activity (Mus musculus [3]): 32%; Drug uptake (Brain [4]): 2.1 nmol/g; Activity (Mus musculus [7]): 18%
 | 6.60 |  | 13 |  | COC[C@@H](Oc1cc(C[C@@H]2CS(=O)(=O)C[C@H](NCc3cccc(C(C)(C)C)c3)[C@H]2O)cc(F)c1N)C(F)(F)F | concentration at 4 h [2]: 7.3 µM; Activity (Mus musculus [3]): 48%; Drug uptake (Brain [4]): 1.9 nmol/g; Activity (Mus musculus [7]): 31%
> 100 | 5.28 | 2 | 7 | 7.35 | CCCOc1cc(C[C@@H]2CS(=O)(=O)C[C@H](NCc3cccc(C(C)(C)C)c3)[C@H]2O)ccc1N | 
5 | 6.14 | 2 | 13 | 6.85 | CC(C)(C)c1cccc(CN[C@H]2CS(=O)(=O)C[C@@H](Cc3ccc(N)c(Br)c3)[C@@H]2O)c1 | AUC(0-inf) [8]: 4.09 µM·h; concentration at 1 h [9]: 4.07 µM; concentration at 4 h [10]: 2.98 µM; Vd [11]: 1.6 L/kg; Kp at 4 h [12]: 0.6; clearance [13]: 8.1 mL/min/kg; Kp at 1 h [14]: 0.5; AUC(0-inf) [15]: 6.43 µM·h; bioavailability [16]: 10%; Drug uptake (Brain [17]): 1.92 nmol/g; Drug uptake (Brain [18]): 2.17 nmol/g; half-life [19]: 4 h
 |  | 23 | 11 |  | CCCN1CCC[C@@]12CCN([C@@H](C)C(=O)N[C@@H](Cc1ccccc1)[C@H](O)CNCc1cccc(C(C)C)c1)C2=O | pIC50 (Beta-secretase 1 [20]): 8.00
5 | 6.47 | 2 | 13 | 7.26 | CC(C)(C)c1cccc(CN[C@H]2CS(=O)(=O)C[C@@H](Cc3cc(F)c(N)c(Br)c3)[C@@H]2O)c1 | 
5 | 5.60 | 1 | 21 | 6.46 | CC(C)(C)c1cccc(CN[C@H]2CS(=O)(=O)C[C@@H](Cc3ccc(N)c(F)c3)[C@@H]2O)c1 | 
> 100 | 5.64 | 41 | 17 | 8.10 | CCc1cc(C[C@@H]2CS(=O)(=O)C[C@H](NCc3cccc(C(C)(C)C)c3)[C@H]2O)cc(F)c1NC(C)=O | 
40 | 5.99 | 3 | 18 | 7.62 | CCOc1cc(C[C@@H]2CS(=O)(=O)C[C@H](NCc3cccc(C(C)(C)C)c3)[C@H]2O)cc(F)c1N | concentration at 4 h [2]: 9 µM; Activity (Mus musculus [3]): 54%; Drug uptake (Brain [4]): 3.1 nmol/g; Activity (Mus musculus [7]): 34%
 | 6.29 | 8 | 20 | 8.15 | CC(C)(C)Cc1cc(CN[C@H]2CS(=O)(=O)C[C@@H](Cc3cc(F)c(N)c(OC(C(F)(F)F)C(F)(F)F)c3)[C@@H]2O)no1 | pIC50 (Cytochrome P450 3A4): 6.40
 | 5.51 | 17 | 38 | 7.17 | CC(C)(C)c1ccnc(CN[C@H]2CS(=O)(=O)C[C@@H](Cc3cc(F)c(N)c(OC(C(F)(F)F)C(F)(F)F)c3)[C@@H]2O)c1 | pIC50 (Cytochrome P450 3A4): 6.40
